Calls of active or inactive are those of the source. No cut-off for these calls is given here.
Columns and labels:
[1] = biological target: T1, Catenin beta-1 (Homo sapiens) (UniProt P35222); assay: Induction of beta-catenin degradation in Wnt3a-stimulated HEK293 cells by NanoBiT cell-based immunoassay
T1 sequence (whole entry): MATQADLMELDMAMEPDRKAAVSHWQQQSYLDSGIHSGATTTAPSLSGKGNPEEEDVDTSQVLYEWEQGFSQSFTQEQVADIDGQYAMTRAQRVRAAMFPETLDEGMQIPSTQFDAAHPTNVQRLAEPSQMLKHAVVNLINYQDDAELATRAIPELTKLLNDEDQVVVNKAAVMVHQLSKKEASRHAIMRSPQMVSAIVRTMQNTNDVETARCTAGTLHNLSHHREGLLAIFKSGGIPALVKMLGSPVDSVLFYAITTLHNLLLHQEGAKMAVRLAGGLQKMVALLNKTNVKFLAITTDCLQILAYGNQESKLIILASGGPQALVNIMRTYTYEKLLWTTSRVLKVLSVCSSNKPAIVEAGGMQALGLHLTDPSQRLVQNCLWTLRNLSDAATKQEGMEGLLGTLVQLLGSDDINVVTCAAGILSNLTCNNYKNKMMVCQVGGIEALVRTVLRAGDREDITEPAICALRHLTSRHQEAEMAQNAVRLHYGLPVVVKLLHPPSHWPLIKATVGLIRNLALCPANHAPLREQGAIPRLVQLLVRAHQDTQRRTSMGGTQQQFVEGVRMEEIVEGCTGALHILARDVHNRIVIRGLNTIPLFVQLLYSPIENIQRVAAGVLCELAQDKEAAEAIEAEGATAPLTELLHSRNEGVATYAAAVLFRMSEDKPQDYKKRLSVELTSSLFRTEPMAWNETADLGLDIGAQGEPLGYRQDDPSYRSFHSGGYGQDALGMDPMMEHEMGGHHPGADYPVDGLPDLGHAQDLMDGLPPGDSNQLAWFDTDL

[2] = biological target: T2, Retinoblastoma-associated protein (Homo sapiens) (UniProt P06400); assay: Inhibition of RB protein in human MCF7 cells assessed as reduction in 17beta-estradiol-induced Rb phosphorylation at Ser807/811 residue by NanoBiT cell-based immunoassay
T2 sequence (whole entry): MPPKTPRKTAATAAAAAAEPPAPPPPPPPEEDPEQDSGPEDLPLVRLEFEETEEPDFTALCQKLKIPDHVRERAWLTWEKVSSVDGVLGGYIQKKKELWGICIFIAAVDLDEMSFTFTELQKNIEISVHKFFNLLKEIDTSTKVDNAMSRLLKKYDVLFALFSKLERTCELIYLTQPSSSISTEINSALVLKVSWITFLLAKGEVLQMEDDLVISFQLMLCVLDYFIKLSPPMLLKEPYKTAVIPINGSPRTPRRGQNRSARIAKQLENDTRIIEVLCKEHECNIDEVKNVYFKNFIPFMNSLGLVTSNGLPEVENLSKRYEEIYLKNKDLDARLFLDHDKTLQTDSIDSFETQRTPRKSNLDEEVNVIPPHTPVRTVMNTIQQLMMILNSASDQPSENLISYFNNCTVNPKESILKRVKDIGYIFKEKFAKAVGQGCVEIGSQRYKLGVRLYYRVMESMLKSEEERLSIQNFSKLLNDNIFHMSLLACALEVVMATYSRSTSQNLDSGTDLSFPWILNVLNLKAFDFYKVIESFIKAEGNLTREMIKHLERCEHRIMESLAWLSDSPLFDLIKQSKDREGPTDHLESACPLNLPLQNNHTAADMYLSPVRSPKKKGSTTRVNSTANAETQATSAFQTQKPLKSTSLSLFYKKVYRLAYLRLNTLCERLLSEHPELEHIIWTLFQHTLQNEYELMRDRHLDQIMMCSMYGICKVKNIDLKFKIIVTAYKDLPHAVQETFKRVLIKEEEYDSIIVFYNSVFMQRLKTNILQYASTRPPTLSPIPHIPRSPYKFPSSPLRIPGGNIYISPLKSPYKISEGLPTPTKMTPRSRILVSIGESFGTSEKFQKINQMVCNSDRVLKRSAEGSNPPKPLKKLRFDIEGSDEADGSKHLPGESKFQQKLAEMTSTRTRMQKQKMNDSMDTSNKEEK

[3] = biological target: T2, Retinoblastoma-associated protein (Homo sapiens); assay: Inhibition of RB protein in human MCF7 cells assessed as reduction in 17beta-estradiol-induced Rb phosphorylation at Ser780 residue by NanoBiT cell-based immunoassay
[4] = biological target: T2, Retinoblastoma-associated protein (Homo sapiens); assay: Inhibition of RB protein in human MCF7 cells assessed as reduction in EGF-induced Rb phosphorylation at Ser807/811 residue by NanoBiT cell-based immunoassay
[5] = biological target: T2, Retinoblastoma-associated protein (Homo sapiens); assay: Inhibition of RB protein in human MCF7 cells assessed as reduction in EGF-induced Rb phosphorylation at Ser780 residue by NanoBiT cell-based immunoassay
MCF7 [6] = assay: Inhibition of PI3K in human MCF7 cells assessed as reduction in insulin-induced AKT S473 phosphorylation at 20 uM preincubated for 1 hr followed by insulin stimulation and measured after 10 mins by NanoBiT cell-based immunoassay; settings: time 70.0 min
In short: (§1)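 MCF-7 cells, 50,000/well, were held overnight without serum. They were pretreated 1 h with 20 µM inhibitor, then given insulin (1 µM, 10 min). After 20 min digitonin lysis with protease/phosphatase inhibitors, AKT S473 phosphorylation (20) or total AKT (1) was read by NanoBiT immunoassay (antibody mix 90 min, 23 °C; Nano-Glo luminescence). Means ± S.E.M., n = 3 technical replicates.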

[7] = Effect on total AKT expression in human MCF7 cells at 20 uM measured after 1 hr by NanoBiT cell-based immunoassay; assay type: toxicity; settings: mcf7, 1 h; in short: as §1
MCF7 [8] = assay: Inhibition of PI3K in human MCF7 cells assessed as reduction in insulin-induced AKT S473 phosphorylation preincubated for 1 hr followed by insulin stimulation and measured after 10 mins by NanoBiT cell-based immunoassay; settings: time 70.0 min
In short: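 For this dose–response, serum-starved MCF-7 cells (50,000/well, overnight without serum) were pretreated 1 h with a concentration series of inhibitor, then stimulated with insulin (1 µM, 10 min). p-AKT S473 was measured by NanoBiT immunoassay: digitonin lysis 20 min, primary pair plus NanoBiT secondaries 90 min at 23 °C, Nano-Glo luminescence. IC50 was derived from the titration.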

MCF7 [9] = assay: Inhibition of PI3K in human MCF7 cells assessed as reduction in IGF1-induced AKT S473 phosphorylation preincubated for 1 hr followed by IGF1 stimulation and measured after 10 mins by NanoBiT cell-based immunoassay; settings: time 70.0 min
MCF7 [10] = assay: Inhibition of PI3K in human MCF7 cells assessed as reduction in insulin-induced AKT T308 phosphorylation preincubated for 1 hr followed by insulin stimulation and measured after 10 mins by NanoBiT cell-based immunoassay; settings: time 70.0 min

| Activity [1] | inhibition [2] | inhibition [3] | inhibition [4] | inhibition [5] | SMILES | inhibition (MCF7 [6]) | Activity [7] | inhibition (MCF7 [8]) | inhibition (MCF7 [9]) | inhibition (MCF7 [10]) |
| --- | --- | --- | --- | --- | --- | --- | --- | --- | --- | --- |
| Active | – | – | – | – | O=C1Nc2ccccc2C12OCC1(CO2)COC2(OC1)C(=O)Nc1ccccc12 (centres undefined) | – | – | – | – | – |
| – | Active | Active | Active | Active | CCN(CC)C(=O)c1ccc(Nc2nc(OCC3CCCCC3)c3nc[nH]c3n2)cc1 | – | – | – | – | – |
| – | – | – | – | – | O=c1cc(N2CCOCC2)oc2c(-c3ccccc3)cccc12 [LY-294002] | Active | Non-Toxic | Dose-Dependent Effect | Active | Active |
| – | Active | Active | Active | Active | CC(=O)c1c(C)c2cnc(Nc3ccc(N4CCNCC4)cn3)nc2n(C2CCCC2)c1=O | – | – | – | – | – |
